Results taken from ChEMBL document CHEMBL1932986, “Synthesis and in vitro antimycobacterial activity of compounds derived from (R)- and (S)-2-amino-1-butanol - The crucial role of the configuration” (Eur J Med Chem, 2012).

Columns and labels:
Saccharomyces cerevisiae = assay: Antifungal activity against Saccharomyces cerevisiae ATCC 9763 at 12.5 mg/ml after 72 hrs by agar diffusion test; type: functional; conditions: ATCC 9763, 72 h, read-out: DIZ
Procedure, shortened: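 Agar diffusion: yeasts grown on yeast peptone dextrose agar and fungi on potato dextrose agar. Wells are filled with […] of compound solution in DMSO at various concentrations, and the clear-zone diameter is measured. Bracketed values give the lowest concentration (mg/ml) that produces a zone >11 mm. A first screen is run at 50 mg/ml.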

Candida tropicalis = assay: Antifungal activity against Candida tropicalis ATCC 20336 at 25 mg/ml after 72 hrs by agar diffusion test; type: functional; conditions: ATCC 20336, 72 h, read-out: DIZ
Procedure, shortened: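 Yeast grown on yeast peptone dextrose agar; wells cut in the seeded agar are filled with compound solution in DMSO. Read-out is the diameter of the clear inhibition zone.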

Row | Structure (SMILES) | zone of inhibition at 12500 µg/mL (Saccharomyces cerevisiae) [mm] | zone of inhibition at 25000 µg/mL (Candida tropicalis) [mm]
1 | CCC(C)n1ncn(-c2ccc(N3CCN(c4ccc(OCC5COC(Cn6cncn6)(c6ccc(Cl)cc6Cl)O5)cc4)CC3)cc2)c1=O (configuration not stated) [ITRACONAZOLE] | 30 | 
2 | OC(Cn1cncn1)(Cn1cncn1)c1ccc(F)cc1F [FLUCONAZOLE] |  | 35
